Test results published in ChEMBL document CHEMBL3414536 (Eur J Med Chem, 2015).
pIC50: −log10 of the molar value.

Tests used:
Hs 683 = assay: Cytostatic activity against human Hs683 cells after 72 hrs by videomicroscopy; assay type: functional, cell-based; conditions: Hs 683, 72 h
[1] = Aqueous solubility of the compound; assay type: physicochemical; conditions: buffer
Summary of the method: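 Solubility measured at pH 7.4, room temperature, by a previously described protocol; reported in µg/ml.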

A549 = assay: Cytotoxicity against human A549 cells by MTT assay; assay type: functional, cell-based
Summary of the method: (§1)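 Human cancer cell lines were cultured for three days with or without compound at 10 nM to 100 µM and read by MTT colorimetric assay. IC50 is the concentration reducing global growth by 50% relative to untreated controls.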

SK-MEL-28 [2] = assay: Cytotoxicity against human SK-MEL-28 cells by MTT assay; assay type: functional, cell-based; summary of the method: as §1
[3] = Cytotoxicity against human U373 cells by MTT assay; assay type: functional, cell-based, U-373MG ATCC; conditions: U373 MG; summary of the method: as §1
T98G = assay: Cytotoxicity against human T98G cells by MTT assay; assay type: functional, cell-based; summary of the method: as §1
[4] = Cytotoxicity against human Hs683 cells by MTT assay; assay type: functional, cell-based; conditions: Hs 683; summary of the method: as §1
SK-MEL-28 [5] = assay: Cytostatic activity against human SK-MEL-28 cells after 72 hrs by videomicroscopy; assay type: functional, cell-based; conditions: SK-MEL-28, 72 h
[6] = Cytostatic activity against human U373 cells after 72 hrs by videomicroscopy; assay type: functional, cell-based, U-373MG ATCC; conditions: U373 MG

SMILES | pIC50 (Hs 683) | solubility ([1]; read-out: solubility) [µg/mL] | pIC50 (A549) | pIC50 (SK-MEL-28 [2]) | pIC50 [3] | pIC50 (T98G) | pIC50 [4] | further results
Cc1c2c(cc[n+]1Cc1ccccc1F)c1ccc(OCc3ccccc3)cc1n2Cc1ccccc1 | 6.40 | – | – | – | – | – | – | –
Cc1c2c(cc[n+]1Cc1ccccc1F)c1ccc(OCC3CCCCC3)cc1n2CC1CCCCC1 | 6.52 | – | – | – | – | – | – | –
CCCn1c2cc(OCc3ccccc3)ccc2c2cc[n+](Cc3ccccc3F)c(C)c21 | 6.30 | – | – | – | – | – | – | –
Cc1c2c(cc[n+]1Cc1ccc(F)cc1)c1ccc(OCc3cccc(F)c3)cc1n2Cc1cccc(F)c1.[Br-] | – | – | – | – | – | – | – | solubility [1]: 2.4 µg/mL
CCCn1c2cc(OCc3ccccc3)ccc2c2cc[n+](CC)c(C)c21.[Br-] | – | 207 | 5.70 | 5.40 | 4.66 | 4.96 | 5.52 | –
Cc1c2c(cc[n+]1CCC(C)C)c1ccc(OCc3ccccc3)cc1n2Cc1ccccc1 | 6.40 | – | – | – | – | – | – | –
Cc1c2c(cc[n+]1Cc1ccccc1)c1ccc(OCCC(C)C)cc1n2CCC(C)C | 5.51 | – | – | – | – | – | – | –
Cc1c2c(cc[n+]1Cc1ccccc1)c1ccc(OCc3ccccc3)cc1n2Cc1ccccc1.[Br-] | – | 72.5 | – | – | – | – | – | –
Cc1c2c(cc[n+]1CCO)c1ccc(OCCO)cc1n2CCO.[Br-] | – | > 206 | 4.29 | 4.29 | < 4.00 | – | < 4.00 | –
Cc1c2c(cc[n+]1Cc1ccccc1)c1ccc(OCC3CCCCC3)cc1n2CC1CCCCC1.[Br-] | 6.40 | < 1.7 | – | – | – | – | – | –
Cc1c2c(cc[n+]1CC(=O)c1ccccc1)c1ccc(OCc3ccccc3)cc1n2Cc1ccccc1 | 4.59 | – | – | – | – | – | – | –
Cc1nccc2c3ccc(OCc4cccc(F)c4)cc3n(Cc3cccc(F)c3)c12 | 4.77 | – | – | – | – | – | – | –
Cc1c2c(cc[n+]1CCC(C)C)c1ccc(OCCC(C)C)cc1n2CCc1nnn[nH]1 | – | – | < 4.00 | < 4.00 | – | – | < 4.00 | –
CCCn1c2cc(OCc3ccccc3)ccc2c2cc[n+](CC(C)C)c(C)c21.[Br-] | – | 207 | 6.10 | 6.22 | 6.00 | 5.42 | 6.40 | –

Now from value to molecule, other results behind:

pIC50 (Hs 683) | solubility ([1]; read-out: solubility) [µg/mL] | SMILES | pIC50 (A549) | pIC50 (SK-MEL-28 [2]) | pIC50 [3] | pIC50 (T98G) | pIC50 [4] | further results
– | 174 | CCCOc1ccc2c3cc[n+](CC)c(C)c3n(CCC)c2c1.[Br-] | 6.15 | 5.10 | 4.46 | 4.66 | 5.70 | –
6.00 | 186 | CCCn1c2cc(OCCC(C)C)ccc2c2cc[n+](CC)c(C)c21.[Br-] | 6.70 | 6.00 | 6.22 | 6.05 | 7.05 | pIC50 (SK-MEL-28 [5]): 6.00; pIC50 [6]: 6.00
– | > 219 | Cc1c2c(cc[n+]1CCC(C)C)c1ccc(OCCO)cc1n2CCO.[Br-] | < 4.00 | < 4.00 | < 4.00 | – | < 4.00 | –
– | 196 | CCCOc1ccc2c3cc[n+](CCC(C)C)c(C)c3n(CCC)c2c1.[Br-] | 5.70 | 5.52 | 4.66 | 5.40 | 6.00 | –
6.52 | – | Cc1c2c(cc[n+]1CCC(C)C)c1ccc(OCCC(C)C)cc1n2CCC(C)C | – | – | – | – | – | –
6.00 | 164 | CCCn1c2cc(OCc3ccccc3)ccc2c2cc[n+](CCC(C)C)c(C)c21.[Br-] | 6.52 | 6.00 | 5.70 | 5.82 | 6.52 | pIC50 (SK-MEL-28 [5]): 6.00; pIC50 [6]: 6.00
– | 185 | CCCn1c2cc(OCCC(C)C)ccc2c2cc[n+](CCC)c(C)c21.[Br-] | 6.52 | 6.05 | 6.22 | 5.92 | 7.40 | –
